Experimental data: ChEMBL document CHEMBL2069282, “Sugar-modified derivatives of cytostatic 7-(het)aryl-7-deazaadenosines: 2'-C-methylribonucleosides, 2'-deoxy-2'-fluoroarabinonucleosides, arabinonucleosides and 2'-deoxyribonucleosides” (Bioorg Med Chem, 2012)
pEC50, pIC50: −log10 of the molar value.

Test system: Hepatitis C virus
Experiment: Antiviral activity against Hepatitis C virus subtype 1a replicons infected in human HuH7 cells assessed as reduction in viral RNA levels by Rt-PCR
Type: functional, organism-based, Hepacivirus hominis
Settings: Huh-7

Compound	pEC50
C[C@@]1(O)[C@H](O)[C@@H](CO)O[C@H]1n1cc(-c2ccccc2)c2c(N)ncnc21	4.45
Nc1ncnc2c1c(-c1ccoc1)cn2[C@@H]1O[C@H](CO)[C@@H](O)[C@@H]1O	4.60
COc1ccc(-c2cn([C@@H]3O[C@H](CO)[C@@H](O)[C@@]3(C)O)c3ncnc(N)c23)cc1	4.92
C[C@@]1(O)[C@H](O)[C@@H](CO)O[C@H]1n1cc(-c2cccc3ccccc23)c2c(N)ncnc21	4.61
C[C@@]1(O)[C@H](O)[C@@H](CO)O[C@H]1n1cc(-c2ccoc2)c2c(N)ncnc21	4.74
C[C@@]1(O)[C@H](O)[C@@H](CO)O[C@H]1n1cc(-c2ccsc2)c2c(N)ncnc21	4.44
Nc1ncnc2c1c(-c1ccccc1)cn2[C@@H]1O[C@H](CO)[C@@H](O)[C@@H]1F	4.58
Nc1ncnc2c1c(-c1ccco1)cn2[C@@H]1O[C@H](CO)[C@@H](O)[C@@H]1F	4.80
Nc1ncnc2c1c(-c1ccoc1)cn2[C@@H]1O[C@H](CO)[C@@H](O)[C@@H]1F	4.43

The next compounds have a higher pEC50 than those just listed; values first:

pEC50	Compound
6.43	C[C@@]1(O)[C@H](O)[C@@H](CO)O[C@H]1n1cc(I)c2c(N)ncnc21
5.31	C[C@@]1(O)[C@H](O)[C@@H](CO)O[C@H]1n1cc(-c2ccc3ccccc3c2)c2c(N)ncnc21
5.21	C[C@@]1(O)[C@H](O)[C@@H](CO)O[C@H]1n1cc(-c2cc3ccccc3o2)c2c(N)ncnc21
5.55	Nc1ncnc2c1c(-c1cccs1)cn2[C@@H]1O[C@H](CO)[C@@H](O)[C@@H]1F
4.96	Nc1ncnc2c1c(-c1ccsc1)cn2[C@@H]1O[C@H](CO)[C@@H](O)[C@@H]1F

Test system: not listed separately
Experiment: Cytotoxicity against human HeLaS3 cells incubated for 3 days by XTT assay
Type: functional, cell-based
Settings: HeLa S3, 72 h
Summary of the method: (§1)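 Cell viability read by a metabolic XTT tetrazolium method after 3-day incubation of cells with compound. Values are from 2–4 independent experiments.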

Compound	pIC50
Nc1ncnc2c1c(-c1ccoc1)cn2[C@@H]1O[C@H](CO)[C@@H](O)[C@@H]1O	5.08
C[C@@]1(O)[C@H](O)[C@@H](CO)O[C@H]1n1cc(I)c2c(N)ncnc21	5.12
C[C@@]1(O)[C@H](O)[C@@H](CO)O[C@H]1n1cc(-c2ccc3ccccc3c2)c2c(N)ncnc21	< 5.00
C[C@@]1(O)[C@H](O)[C@@H](CO)O[C@H]1n1cc(-c2cc3ccccc3o2)c2c(N)ncnc21	< 5.00
Nc1ncnc2c1c(-c1cccs1)cn2[C@@H]1O[C@H](CO)[C@@H](O)[C@@H]1F	5.25

Test system: HL-60
Experiment: Cytotoxicity against human HL60 cells incubated for 3 days by XTT assay
Type: functional, cell-based
Settings: HL-60, 72 h
Summary of the method: as §1

Compound	pIC50
Nc1ncnc2c1c(-c1ccoc1)cn2[C@@H]1O[C@H](CO)[C@@H](O)[C@@H]1O	< 5.00
C[C@@]1(O)[C@H](O)[C@@H](CO)O[C@H]1n1cc(I)c2c(N)ncnc21	< 5.00
C[C@@]1(O)[C@H](O)[C@@H](CO)O[C@H]1n1cc(-c2ccc3ccccc3c2)c2c(N)ncnc21	< 5.00
C[C@@]1(O)[C@H](O)[C@@H](CO)O[C@H]1n1cc(-c2cc3ccccc3o2)c2c(N)ncnc21	< 5.00
Nc1ncnc2c1c(-c1cccs1)cn2[C@@H]1O[C@H](CO)[C@@H](O)[C@@H]1F	< 5.00

Test system: not listed separately
Experiment: Selectivity index, ratio of CC50 for human HuH7 cells to EC50 for Hepatitis C virus subtype 1a replicons
Type: toxicity, cell-based, Huh-7
Settings: read-out: Ratio CC50/EC50

Compound	selectivity ratio
C[C@@]1(O)[C@H](O)[C@@H](CO)O[C@H]1n1cc(-c2ccccc2)c2c(N)ncnc21	< 10
Nc1ncnc2c1c(-c1ccoc1)cn2[C@@H]1O[C@H](CO)[C@@H](O)[C@@H]1O	< 10
C[C@@]1(O)[C@H](O)[C@@H](CO)O[C@H]1n1cc(I)c2c(N)ncnc21	65
COc1ccc(-c2cn([C@@H]3O[C@H](CO)[C@@H](O)[C@@]3(C)O)c3ncnc(N)c23)cc1	< 10
C[C@@]1(O)[C@H](O)[C@@H](CO)O[C@H]1n1cc(-c2cccc3ccccc23)c2c(N)ncnc21	< 10
C[C@@]1(O)[C@H](O)[C@@H](CO)O[C@H]1n1cc(-c2ccc3ccccc3c2)c2c(N)ncnc21	< 10
C[C@@]1(O)[C@H](O)[C@@H](CO)O[C@H]1n1cc(-c2ccoc2)c2c(N)ncnc21	< 10
C[C@@]1(O)[C@H](O)[C@@H](CO)O[C@H]1n1cc(-c2ccsc2)c2c(N)ncnc21	< 10
C[C@@]1(O)[C@H](O)[C@@H](CO)O[C@H]1n1cc(-c2cc3ccccc3o2)c2c(N)ncnc21	< 10
Nc1ncnc2c1c(-c1ccccc1)cn2[C@@H]1O[C@H](CO)[C@@H](O)[C@@H]1F	< 10
Nc1ncnc2c1c(-c1ccco1)cn2[C@@H]1O[C@H](CO)[C@@H](O)[C@@H]1F	< 10
Nc1ncnc2c1c(-c1cccs1)cn2[C@@H]1O[C@H](CO)[C@@H](O)[C@@H]1F	< 10
Nc1ncnc2c1c(-c1ccoc1)cn2[C@@H]1O[C@H](CO)[C@@H](O)[C@@H]1F	< 10
Nc1ncnc2c1c(-c1ccsc1)cn2[C@@H]1O[C@H](CO)[C@@H](O)[C@@H]1F	< 10

Test system: Hepatitis C virus
Experiment: Antiviral activity against Hepatitis C virus subtype 1b replicons infected in human HuH7 cells assessed as reduction in viral RNA levels by Rt-PCR
Type: functional, organism-based, Hepacivirus hominis
Settings: genotype 1b, Huh-7

Compound	pEC50
C[C@@]1(O)[C@H](O)[C@@H](CO)O[C@H]1n1cc(-c2ccccc2)c2c(N)ncnc21	4.57
Nc1ncnc2c1c(-c1ccoc1)cn2[C@@H]1O[C@H](CO)[C@@H](O)[C@@H]1O	4.65
COc1ccc(-c2cn([C@@H]3O[C@H](CO)[C@@H](O)[C@@]3(C)O)c3ncnc(N)c23)cc1	5.03
C[C@@]1(O)[C@H](O)[C@@H](CO)O[C@H]1n1cc(-c2cccc3ccccc23)c2c(N)ncnc21	4.62
C[C@@]1(O)[C@H](O)[C@@H](CO)O[C@H]1n1cc(-c2ccoc2)c2c(N)ncnc21	4.91
C[C@@]1(O)[C@H](O)[C@@H](CO)O[C@H]1n1cc(-c2ccsc2)c2c(N)ncnc21	4.81
Nc1ncnc2c1c(-c1ccccc1)cn2[C@@H]1O[C@H](CO)[C@@H](O)[C@@H]1F	4.36
Nc1ncnc2c1c(-c1ccco1)cn2[C@@H]1O[C@H](CO)[C@@H](O)[C@@H]1F	4.92
Nc1ncnc2c1c(-c1ccoc1)cn2[C@@H]1O[C@H](CO)[C@@H](O)[C@@H]1F	4.77

The next lines start with the values.

pEC50	Compound
6.42	C[C@@]1(O)[C@H](O)[C@@H](CO)O[C@H]1n1cc(I)c2c(N)ncnc21
5.27	C[C@@]1(O)[C@H](O)[C@@H](CO)O[C@H]1n1cc(-c2ccc3ccccc3c2)c2c(N)ncnc21
5.21	C[C@@]1(O)[C@H](O)[C@@H](CO)O[C@H]1n1cc(-c2cc3ccccc3o2)c2c(N)ncnc21
5.39	Nc1ncnc2c1c(-c1cccs1)cn2[C@@H]1O[C@H](CO)[C@@H](O)[C@@H]1F
4.97	Nc1ncnc2c1c(-c1ccsc1)cn2[C@@H]1O[C@H](CO)[C@@H](O)[C@@H]1F

Test system: HepG2
Experiment: Cytotoxicity against human HepG2 cells incubated for 3 days by XTT assay
Type: functional, cell-based
Settings: HepG2, 72 h
Summary of the method: as §1

Compound	pIC50
Nc1ncnc2c1c(-c1ccoc1)cn2[C@@H]1O[C@H](CO)[C@@H](O)[C@@H]1O	5.21
Nc1ncnc2c1c(-c1cccs1)cn2[C@@H]1O[C@H](CO)[C@@H](O)[C@@H]1F	< 5.00

Test system: not listed separately
Experiment: Cytostatic activity against human Hs578 cells incubated for 3 days by SRB assay
Type: functional
Settings: Hs578, 72 h

Compound	GI50
C[C@@]1(O)[C@H](O)[C@@H](CO)O[C@H]1n1cc(I)c2c(N)ncnc21	4.39 µM
Nc1ncnc2c1c(-c1ccco1)cn2[C@@H]1O[C@H](CO)[C@@H](O)[C@@H]1F	8.49 µM

Test system: DU-145
Experiment: Cytostatic activity against human DU145 cells incubated for 3 days by SRB assay
Type: functional
Settings: DU-145, 72 h

GI50	Compound
3.38 µM	C[C@@]1(O)[C@H](O)[C@@H](CO)O[C@H]1n1cc(I)c2c(N)ncnc21
8.52 µM	Nc1ncnc2c1c(-c1ccco1)cn2[C@@H]1O[C@H](CO)[C@@H](O)[C@@H]1F

Test system: not listed separately
Experiment: Selectivity index, ratio of CC50 for human HuH7 cells to EC50 for Hepatitis C virus subtype 1b replicons
Type: toxicity, cell-based, Huh-7
Settings: read-out: Ratio CC50/EC50

Compound	selectivity ratio
C[C@@]1(O)[C@H](O)[C@@H](CO)O[C@H]1n1cc(-c2ccccc2)c2c(N)ncnc21	< 10
Nc1ncnc2c1c(-c1ccoc1)cn2[C@@H]1O[C@H](CO)[C@@H](O)[C@@H]1O	< 10
C[C@@]1(O)[C@H](O)[C@@H](CO)O[C@H]1n1cc(I)c2c(N)ncnc21	65
COc1ccc(-c2cn([C@@H]3O[C@H](CO)[C@@H](O)[C@@]3(C)O)c3ncnc(N)c23)cc1	< 10
C[C@@]1(O)[C@H](O)[C@@H](CO)O[C@H]1n1cc(-c2cccc3ccccc23)c2c(N)ncnc21	< 10
C[C@@]1(O)[C@H](O)[C@@H](CO)O[C@H]1n1cc(-c2ccc3ccccc3c2)c2c(N)ncnc21	< 10
C[C@@]1(O)[C@H](O)[C@@H](CO)O[C@H]1n1cc(-c2ccoc2)c2c(N)ncnc21	< 10
C[C@@]1(O)[C@H](O)[C@@H](CO)O[C@H]1n1cc(-c2ccsc2)c2c(N)ncnc21	< 10
C[C@@]1(O)[C@H](O)[C@@H](CO)O[C@H]1n1cc(-c2cc3ccccc3o2)c2c(N)ncnc21	< 10
Nc1ncnc2c1c(-c1ccccc1)cn2[C@@H]1O[C@H](CO)[C@@H](O)[C@@H]1F	< 10
Nc1ncnc2c1c(-c1ccco1)cn2[C@@H]1O[C@H](CO)[C@@H](O)[C@@H]1F	< 10
Nc1ncnc2c1c(-c1cccs1)cn2[C@@H]1O[C@H](CO)[C@@H](O)[C@@H]1F	< 10
Nc1ncnc2c1c(-c1ccoc1)cn2[C@@H]1O[C@H](CO)[C@@H](O)[C@@H]1F	< 10
Nc1ncnc2c1c(-c1ccsc1)cn2[C@@H]1O[C@H](CO)[C@@H](O)[C@@H]1F	< 10

Test system: HCT-116
Experiment: Cytostatic activity against human HCT116 cells incubated for 3 days by SRB assay
Type: functional
Settings: HCT-116, 72 h

GI50	Compound
6.65 µM	C[C@@]1(O)[C@H](O)[C@@H](CO)O[C@H]1n1cc(I)c2c(N)ncnc21
> 10 µM	Nc1ncnc2c1c(-c1ccco1)cn2[C@@H]1O[C@H](CO)[C@@H](O)[C@@H]1F

Test system: NCI-H23
Experiment: Cytostatic activity against human NCI-H23 cells incubated for 3 days by SRB assay
Type: functional
Settings: NCI-H23, 72 h

GI50	Compound
0.79 µM	C[C@@]1(O)[C@H](O)[C@@H](CO)O[C@H]1n1cc(I)c2c(N)ncnc21
> 10 µM	Nc1ncnc2c1c(-c1ccco1)cn2[C@@H]1O[C@H](CO)[C@@H](O)[C@@H]1F

Test system: CCRF-CEM
Experiment: Cytotoxicity against human CCRF-CEM cells incubated for 3 days by XTT assay
Type: functional, cell-based
Settings: 72 h
Summary of the method: as §1

Compound	pIC50
Nc1ncnc2c1c(-c1ccoc1)cn2[C@@H]1O[C@H](CO)[C@@H](O)[C@@H]1O	5.33
C[C@@]1(O)[C@H](O)[C@@H](CO)O[C@H]1n1cc(I)c2c(N)ncnc21	5.36
C[C@@]1(O)[C@H](O)[C@@H](CO)O[C@H]1n1cc(-c2ccc3ccccc3c2)c2c(N)ncnc21	5.40
C[C@@]1(O)[C@H](O)[C@@H](CO)O[C@H]1n1cc(-c2cc3ccccc3o2)c2c(N)ncnc21	5.11
Nc1ncnc2c1c(-c1cccs1)cn2[C@@H]1O[C@H](CO)[C@@H](O)[C@@H]1F	5.12

Test system: not listed separately
Experiment: Toxicity against human HuH7 cells incubated for 3 days by CellTiter 96 AQueous One Solution cell proliferation assay
Type: cell-based, Huh-7
Settings: not given

Compound	CC50 at 72 h
C[C@@]1(O)[C@H](O)[C@@H](CO)O[C@H]1n1cc(-c2ccccc2)c2c(N)ncnc21	> 44 µM
Nc1ncnc2c1c(-c1ccoc1)cn2[C@@H]1O[C@H](CO)[C@@H](O)[C@@H]1O	> 44 µM
C[C@@]1(O)[C@H](O)[C@@H](CO)O[C@H]1n1cc(I)c2c(N)ncnc21	19.8 µM
COc1ccc(-c2cn([C@@H]3O[C@H](CO)[C@@H](O)[C@@]3(C)O)c3ncnc(N)c23)cc1	> 44 µM
C[C@@]1(O)[C@H](O)[C@@H](CO)O[C@H]1n1cc(-c2cccc3ccccc23)c2c(N)ncnc21	> 44 µM
C[C@@]1(O)[C@H](O)[C@@H](CO)O[C@H]1n1cc(-c2ccc3ccccc3c2)c2c(N)ncnc21	20.1 µM
C[C@@]1(O)[C@H](O)[C@@H](CO)O[C@H]1n1cc(-c2ccoc2)c2c(N)ncnc21	> 44 µM
C[C@@]1(O)[C@H](O)[C@@H](CO)O[C@H]1n1cc(-c2ccsc2)c2c(N)ncnc21	> 44 µM
C[C@@]1(O)[C@H](O)[C@@H](CO)O[C@H]1n1cc(-c2cc3ccccc3o2)c2c(N)ncnc21	29.4 µM
Nc1ncnc2c1c(-c1ccccc1)cn2[C@@H]1O[C@H](CO)[C@@H](O)[C@@H]1F	> 44 µM
Nc1ncnc2c1c(-c1ccco1)cn2[C@@H]1O[C@H](CO)[C@@H](O)[C@@H]1F	> 44 µM
Nc1ncnc2c1c(-c1cccs1)cn2[C@@H]1O[C@H](CO)[C@@H](O)[C@@H]1F	42.9 µM
Nc1ncnc2c1c(-c1ccoc1)cn2[C@@H]1O[C@H](CO)[C@@H](O)[C@@H]1F	> 44 µM
Nc1ncnc2c1c(-c1ccsc1)cn2[C@@H]1O[C@H](CO)[C@@H](O)[C@@H]1F	24.4 µM
